Assay results from ChEMBL document CHEMBL3779800 (ACS Med Chem Lett, 2016).

Legend:
[1] = molecular target: T1, Amine oxidase [flavin-containing] A (Homo sapiens, UniProt P21397); assay: Competitive inhibition of recombinant human MAO-A using p-tyramine as substrate preincubated for 15 mins followed by substrate addition by Lineweaver-Burk plot analysis
T1 sequence (P21397 whole entry): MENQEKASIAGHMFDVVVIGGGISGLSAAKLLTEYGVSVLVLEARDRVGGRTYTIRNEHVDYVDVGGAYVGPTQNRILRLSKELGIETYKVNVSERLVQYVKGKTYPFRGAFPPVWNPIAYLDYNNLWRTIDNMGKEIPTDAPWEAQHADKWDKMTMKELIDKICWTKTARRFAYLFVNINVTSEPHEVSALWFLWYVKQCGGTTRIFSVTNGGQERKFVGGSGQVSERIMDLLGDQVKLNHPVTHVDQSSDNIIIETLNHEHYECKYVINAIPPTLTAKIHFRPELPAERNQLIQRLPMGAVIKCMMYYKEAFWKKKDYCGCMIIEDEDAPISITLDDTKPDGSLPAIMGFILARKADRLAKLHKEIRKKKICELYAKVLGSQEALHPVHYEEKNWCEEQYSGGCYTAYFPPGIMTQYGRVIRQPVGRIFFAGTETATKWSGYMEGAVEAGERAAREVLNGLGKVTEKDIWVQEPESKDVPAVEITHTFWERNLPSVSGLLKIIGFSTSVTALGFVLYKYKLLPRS

[2] = molecular target: T1, Amine oxidase [flavin-containing] A; assay: Reversible inhibition of recombinant human MAO-A using p-tyramine as substrate incubated for 1 hr by centrifugation ultra filtration method
Homo sapiens = species: Homo sapiens; assay: Selectivity index, ratio of Ki for recombinant human MAO-A to Ki for recombinant human MAO-B
Procedure, shortened: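 SI is Ki(MAO-A)/Ki(MAO-B). Each Ki comes from the Amplex Red H2O2 assay with p-tyramine substrate and is the mean ± SEM of three independent experiments. Racemates were tested. A lower SI indicates MAO-A preference and a higher SI indicates MAO-B preference.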

[3] = molecular target: T2, Amine oxidase [flavin-containing] B (Homo sapiens, UniProt P27338); assay: Inhibition of recombinant human MAO-B using p-tyramine as substrate assessed as H2O2 production preincubated for 15 mins followed by substrate addition measured for 15 mins by amplex red assay
T2 sequence (P27338 whole entry): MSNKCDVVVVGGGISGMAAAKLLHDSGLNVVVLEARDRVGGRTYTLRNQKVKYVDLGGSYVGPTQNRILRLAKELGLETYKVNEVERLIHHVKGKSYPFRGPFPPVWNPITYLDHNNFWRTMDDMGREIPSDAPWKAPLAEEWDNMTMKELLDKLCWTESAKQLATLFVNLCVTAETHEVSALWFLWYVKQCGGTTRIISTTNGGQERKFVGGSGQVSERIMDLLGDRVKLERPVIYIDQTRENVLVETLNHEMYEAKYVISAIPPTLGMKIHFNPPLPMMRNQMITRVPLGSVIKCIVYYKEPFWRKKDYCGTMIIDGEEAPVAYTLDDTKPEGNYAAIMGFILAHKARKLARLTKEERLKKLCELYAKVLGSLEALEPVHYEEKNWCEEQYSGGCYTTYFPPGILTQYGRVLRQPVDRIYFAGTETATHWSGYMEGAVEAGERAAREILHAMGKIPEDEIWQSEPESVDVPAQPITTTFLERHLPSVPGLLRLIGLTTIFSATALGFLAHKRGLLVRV

[4] = molecular target: T1, Amine oxidase [flavin-containing] A; assay: Inhibition of recombinant human MAO-A using p-tyramine as substrate assessed as H2O2 production preincubated for 15 mins followed by substrate addition measured for 15 mins by amplex red assay
Procedure, shortened: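 H2O2 formed from p-tyramine, a substrate shared by hMAO-A and hMAO-B, was measured with an Amplex Red MAO kit. Compounds were checked for direct reaction with the Amplex Red reagent. They were also checked for resorufin quenching by combining the highest compound concentration with various resorufin concentrations. Protein was determined by Bradford with BSA standard. Values are mean ± SEM of three independent experiments.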

[5] = molecular target: T1, Amine oxidase [flavin-containing] A; assay: Suicide inhibition of recombinant human MAO-A using p-tyramine as substrate preincubated for 15 mins followed by substrate addition by Lineweaver-Burk plot analysis
[6] = molecular target: T1, Amine oxidase [flavin-containing] A; assay: Irreversible inhibition of recombinant human MAO-A using p-tyramine as substrate incubated for 1 hr by centrifugation ultra filtration method
Procedure, shortened: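 Reversibility of hMAO-A inhibition assessed by a centrifugation-ultrafiltration method. Enzyme activity was read as H2O2 production from p-tyramine using Amplex Red fluorescence. Compounds were checked for direct reaction with Amplex Red and for resorufin quenching, tested at their maximum concentration against various resorufin concentrations. Racemic compounds were used.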

Structure (SMILES) | inhibition (INH) [1] | inhibition (INH) [2] | Ratio Ki (Homo sapiens) | Ki [3] | Ki [4] | inhibition (INH) [5] | inhibition (INH) [6]
CCOC(=O)N1N=C(c2ccc(O)c(OC)c2)CC1c1ccccc1 (racemic) | Active | Active | 0.002 | 201 µM | 0.44 µM |  | 
COc1cc(C2=NN(C(=N)N)C(c3ccccc3)C2)ccc1O (racemic) | Active | Active | 0.047 | 201 µM | 9.55 µM |  | 
COc1cc(C2=NN(S(=O)(=O)c3ccc(C)cc3)C(c3ccccc3)C2)ccc1O (racemic) | Active | Active | 1.02e-05 | 5900 µM | 0.06 µM |  | 
COc1cc(C2=NNC(c3ccccc3)C2)ccc1O (racemic) | Active | Active | 14.3 | 0.35 µM | 5.02 µM |  | 
COc1cc(C2=NN(C(C)=O)C(c3ccccc3)C2)ccc1O (racemic) | Active | Active |  |  | 3.87 µM |  | 
COc1cc(C2=NN(C(=O)Oc3ccccc3)C(c3ccccc3)C2)ccc1O (racemic) | Active | Active | 0.073 | 4 µM | 0.29 µM |  | 
COc1cc(C2=NN(C(=S)Nc3ccccc3)C(c3ccccc3)C2)ccc1O (racemic) | Active | Active | 0.035 | 15.9 µM | 0.55 µM |  | 
COc1cc(C2=NN(c3ccccc3)C(c3ccccc3)C2)ccc1O (racemic) | Active | Active |  |  | 2.16 µM |  | 
COc1cc(C2=NN(C(=O)c3ccccc3)C(c3ccccc3)C2)ccc1O (racemic) | Active | Active | 0.104 | 41 µM | 4.25 µM |  | 
COc1cc(C2=NN(C(N)=S)C(c3ccccc3)C2)ccc1O (racemic) | Active | Active | 0.928 | 2.78 µM | 2.58 µM |  | 
COc1cc(/C=C/C(=O)CC(=O)/C=C/c2ccc(O)c(OC)c2)ccc1O [CURCUMIN] | Active | Active |  |  |  |  | 
O=C(NCCN1CCOCC1)c1ccc(Cl)cc1 [MOCLOBEMIDE] | Active | Active |  |  |  |  | 
C#CCN(C)[C@H](C)Cc1ccccc1 [SELEGILINE] |  |  |  |  |  | Active | Active
